# Tests used:
# Vero [1] = assay: Percentage plaque reduction was determined against rift valley fever(RVF) virus in african green monkey kidney (vero,V) at a conc of <25 ug/mL. Toxic level(320 ug/mL); type: functional, Chlorocebus sabaeus
# Vero [2] = assay: In vitro antiviral activity against herpes simplex type 1 (HSV-1) virus was determined in african green monkey kidney (vero,V) expressed as virus rating. Toxic level(320 ug/mL); type: functional, Chlorocebus sabaeus
# Procedure, shortened: (§1)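 Cell monolayers (18 h) infected with 320 TCID50 of virus. Compound was added within 15–30 min at half-log dilutions from 1000 to 1 μg/mL. After 72 h at 37 °C in 5% CO2, CPE was scored 0–4 by microscopy. VR = sum of (virus control − treated) scores, halved at partially toxic levels, divided by 10 × test cups per drug level.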
# Vero [3] = assay: In vitro antiviral activity against parainfluenza type 3(para 3) virus was determined in african green monkey kidney (vero,V) expressed as virus rating. Toxic level(320 ug/mL); type: functional, Chlorocebus sabaeus; procedure, shortened: as §1
# Vero [4] = assay: Percentage plaque reduction was determined against pichinde(PICH) virus in african green monkey kidney (vero,V).Toxic level(320 ug/mL); type: functional, Chlorocebus sabaeus
# Procedure, shortened: (§2)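 Infected Vero 24-well monolayers: virus adsorbed 1 h at 37 °C, then overlaid with agar holding dilutions of compound and incubated again at 37 °C with CO₂. Plaques were stained with crystal violet and counted. Inhibition was scored as % plaque reduction bands (10-30%, 31-60%, 61-90%), each tied to a drug concentration range.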
# Vero [5] = assay: Percentage plaque reduction was determined against Sandfly fever (SF) virus in african green monkey kidney (vero,V) at a conc of 25-100 ug/mL. Toxic level(320 ug/mL); type: functional, Chlorocebus sabaeus
# Vero [6] = assay: Percentage plaque reduction was determined against venezuelan equine encephalitis (VEE) virus in african green monkey kidney (vero,V) at a conc of 250-500 ug/mL. Toxic level(320 ug/mL); type: functional, Chlorocebus sabaeus
# Vero [7] = assay: Percentage plaque reduction was determined against pichinde(PICH) virus in african green monkey kidney (vero,V).; type: functional, Chlorocebus sabaeus; procedure, shortened: as §2
# HEp-2 [8] = assay: In vitro antiviral activity against vaccinia(VV) virus was determined in human laryngeal epithelioma (HEp-2,H)expressed as virus rating. Toxic level(320 ug/mL); type: functional; procedure, shortened: as §1
# Vero [9] = assay: In vitro antiviral activity against herpes simplex type 1 (HSV-1) virus was determined in african green monkey kidney (vero,V) expressed as virus rating. Toxic level(>1000 ug/mL); type: functional, Chlorocebus sabaeus; procedure, shortened: as §1
# Vero [10] = assay: In vitro antiviral activity against parainfluenza type 3(para 3) virus was determined in african green monkey kidney (vero,V) expressed as virus rating. Toxic level(>1000 ug/mL); type: functional, Chlorocebus sabaeus; procedure, shortened: as §1
# HEp-2 [11] = assay: In vitro antiviral activity against herpes simplex type 1 (HSV-1) virus was determined in human laryngeal epithelioma (HEp-2,H)expressed as virus rating. Toxic level(320 ug/mL); type: functional; procedure, shortened: as §1
# Vero [12] = assay: In vitro antiviral activity against vaccinia(VV) virus was determined in african green monkey kidney (vero,V) expressed as virus rating. Toxic level(>1000 ug/mL); type: functional, Chlorocebus sabaeus; procedure, shortened: as §1
# HEp-2 [13] = assay: In vitro antiviral activity against parainfluenza type 3 (para 3) virus was determined in human laryngeal epithelioma (HEp-2,H)expressed as virus rating. Toxic level(320 ug/mL); type: functional; procedure, shortened: as §1
# Vero [14] = assay: In vitro antiviral activity against herpes simplex type 1 (HSV-1) virus was determined in african green monkey kidney (vero,V) expressed as virus rating. Toxic level(100 ug/mL); type: functional, Chlorocebus sabaeus; procedure, shortened: as §1
# Vero [15] = assay: In vitro antiviral activity against parainfluenza type 3(para 3) virus was determined in african green monkey kidney (vero,V) expressed as virus rating. Toxic level(100 ug/mL); type: functional, Chlorocebus sabaeus; procedure, shortened: as §1
# Vero [16] = assay: In vitro antiviral activity against vaccinia(VV) virus was determined in african green monkey kidney (vero,V) expressed as virus rating. Toxic level(100 ug/mL); type: functional, Chlorocebus sabaeus; procedure, shortened: as §1
# HEp-2 [17] = assay: In vitro antiviral activity against parainfluenza type 3(para 3) virus was determined in human laryngeal epithelioma (HEp-2,H)expressed as virus rating. Toxic level(100 ug/mL); type: functional; procedure, shortened: as §1
# HEp-2 [18] = assay: In vitro antiviral activity against vaccinia(VV) virus was determined in human laryngeal epithelioma (HEp-2,H)expressed as virus rating. Toxic level(100 ug/mL); type: functional; procedure, shortened: as §1
# HEp-2 [19] = assay: In vitro antiviral activity against herpes simplex type 1 (HSV-1) virus was determined in human laryngeal epithelioma (HEp-2,H)expressed as virus rating. Toxic level(100 ug/mL); type: functional; procedure, shortened: as §1
# HEp-2 [20] = assay: In vitro antiviral activity against parainfluenza type 3 (para3) virus was determined in human laryngeal epithelioma (HEp-2,H)expressed as virus rating. Toxic level(100 ug/mL); type: functional; procedure, shortened: as §1
# Vero [21] = assay: In vitro antiviral activity against parainfluenza type 3(para 3) virus was determined in african green monkey kidney (vero,V) expressed as virus rating; type: functional, Chlorocebus sabaeus; procedure, shortened: as §1
# Vero [22] = assay: In vitro antiviral activity against herpes simplex type 1 (HSV-1) virus was determined in african green monkey kidney (vero,V) expressed as virus rating; type: functional, Chlorocebus sabaeus; procedure, shortened: as §1
# Vero [23] = assay: In vitro antiviral activity against vaccinia(VV) virus was determined in african green monkey kidney (vero,V) expressed as virus rating; type: functional, Chlorocebus sabaeus; procedure, shortened: as §1
# Vero [24] = assay: Percentage plaque reduction was determined against rift valley fever(RVF) virus in african green monkey kidney (vero,V) at a conc of 100-250 ug/mL. Toxic level(10 ug/mL); type: functional, Chlorocebus sabaeus
# Vero [25] = assay: Percentage plaque reduction was determined against venezuelan equine encephalitis (VEE) virus in african green monkey kidney (vero,V) at a conc of 100-250 ug/mL. Toxic level(10 ug/mL); type: functional, Chlorocebus sabaeus
# Vero [26] = assay: Percentage plaque reduction was determined against Sandfly fever (SF) virus in african green monkey kidney (vero,V) at a conc of 25-100 ug/mL. Toxic level(10 ug/mL); type: functional, Chlorocebus sabaeus
# Vero [27] = assay: Percentage plaque reduction was determined against rift valley fever(RVF) virus in african green monkey kidney (vero,V) at a conc of 25-100 ug/mL. Toxic level(10 ug/mL); type: functional, Chlorocebus sabaeus
# Vero [28] = assay: Percentage plaque reduction was determined against yellow fever (YF) virus in african green monkey kidney (vero,V).Toxic level(10 ug/mL); type: functional, Chlorocebus sabaeus
# Vero [29] = assay: Percentage plaque reduction was determined against Sandfly fever (SF) virus in african green monkey kidney (vero,V) at a conc of 250-500 ug/mL. Toxic level(10 ug/mL); type: functional, Chlorocebus sabaeus
# Vero [30] = assay: Percentage plaque reduction was determined against pichinde(PICH) virus in african green monkey kidney (vero,V).Toxic level(10 ug/mL); type: functional, Chlorocebus sabaeus; procedure, shortened: as §2
# Vero [31] = assay: Percentage plaque reduction was determined against rift valley fever(RVF) virus in african green monkey kidney (vero,V) at a conc of 250-500 ug/mL. Toxic level(10 ug/mL); type: functional, Chlorocebus sabaeus
# Vero [32] = assay: Percentage plaque reduction was determined against Sandfly fever (SF) virus in african green monkey kidney (vero,V) at a conc of <25 ug/mL. Toxic level(10 ug/mL); type: functional, Chlorocebus sabaeus; procedure, shortened: as §2
# Vero [33] = assay: Percentage plaque reduction was determined against venezuelan equine encephalitis (VEE) virus in african green monkey kidney (vero,V) at a conc of <25 ug/mL; type: functional, Chlorocebus sabaeus
# Vero [34] = assay: Percentage plaque reduction was determined against Sandfly fever (SF) virus in african green monkey kidney (vero,V) at a conc of 100-250 ug/mL. Toxic level(10 ug/mL); type: functional, Chlorocebus sabaeus
# Vero [35] = assay: Percentage plaque reduction was determined against rift valley fever(RVF) virus in african green monkey kidney (vero,V) at a conc of <25 ug/mL. Toxic level(10 ug/mL); type: functional, Chlorocebus sabaeus
# Vero [36] = assay: Percentage plaque reduction was determined against venezuelan equine encephalitis (VEE) virus in african green monkey kidney (vero,V) at a conc of 25-100 ug/mL. Toxic level(10 ug/mL); type: functional, Chlorocebus sabaeus
# Vero [37] = assay: Percentage plaque reduction was determined against venezuelan equine encephalitis (VEE) virus in african green monkey kidney (vero,V) at a conc of 250-500 ug/mL. Toxic level(10 ug/mL); type: functional, Chlorocebus sabaeus
# Vero [38] = assay: In vitro antiviral activity against herpes simplex type 1 (HSV-1) virus was determined in african green monkey kidney (vero,V) expressed as virus rating. Toxic level(10 ug/mL); type: functional, Chlorocebus sabaeus; procedure, shortened: as §1
# Vero [39] = assay: Percentage plaque reduction was determined against pichinde(PICH) virus in african green monkey kidney (vero,V). Toxic level(>1000 ug/mL); 31-60; type: functional, Chlorocebus sabaeus; procedure, shortened: as §2
# Vero [40] = assay: Percentage plaque reduction was determined against venezuelan equine encephalitis (VEE) virus in african green monkey kidney (vero,V) at a conc of <25 ug/mL./Toxic level(>1000 ug/mL); type: functional, Chlorocebus sabaeus
# Vero [41] = assay: Percentage plaque reduction was determined against yellow fever(YF) virus in african green monkey kidney Toxic level(>1000 ug/mL); type: functional, Chlorocebus sabaeus
# Vero [42] = assay: Percentage plaque reduction was determined against rift valley fever(RVF) virus in african green monkey kidney (vero,V) at a conc of 25-100 ug/mL. Toxic level(>1000 ug/mL); type: functional, Chlorocebus sabaeus
# Vero [43] = assay: Percentage plaque reduction was determined against Sandfly fever (SF) virus in african green monkey kidney (vero,V) at a conc of <25 ug/mL. Toxic level(>1000 ug/mL); type: functional, Chlorocebus sabaeus; procedure, shortened: as §2
# Vero [44] = assay: Percentage plaque reduction was determined against venezuelan equine encephalitis (VEE) virus in african green monkey kidney (vero,V) at a conc of 250-500 ug/mL. Toxic level(>1000 ug/mL); type: functional, Chlorocebus sabaeus
# Vero [45] = assay: Percentage plaque reduction was determined against Sandfly fever (SF) virus in african green monkey kidney (vero,V) at a conc of 250-500 ug/mL. Toxic level(>1000 ug/mL); type: functional, Chlorocebus sabaeus
# Vero [46] = assay: Percentage plaque reduction was determined against Sandfly fever (SF) virus in african green monkey kidney (vero,V) at a conc of 100-250 ug/mL. Toxic level(>1000 ug/mL); type: functional, Chlorocebus sabaeus
# Vero [47] = assay: Percentage plaque reduction was determined against rift valley fever(RVF) virus in african green monkey kidney (vero,V) at a conc of 100-250 ug/mL. Toxic level(>1000 ug/mL); type: functional, Chlorocebus sabaeus
# Vero [48] = assay: Percentage plaque reduction was determined against rift valley fever(RVF) virus in african green monkey kidney (vero,V) at a conc of <25 ug/mL. Toxic level(>1000 ug/mL); type: functional, Chlorocebus sabaeus
# Vero [49] = assay: 0 Percentage plaque reduction was determined against rift valley fever(RVF) virus in african green monkey kidney (vero,V) at a conc of 250-500 ug/mL. Toxic level(>1000 ug/mL); type: functional, Chlorocebus sabaeus
# Vero [50] = assay: Percentage plaque reduction was determined against venezuelan equine encephalitis (VEE) virus in african green monkey kidney (vero,V) at a conc of 25-100 ug/mL. Toxic level(>1000 ug/mL); type: functional, Chlorocebus sabaeus
# Vero [51] = assay: Percentage plaque reduction was determined against Sandfly fever (SF) virus in african green monkey kidney (vero,V) at a conc of 25-100 ug/mL. Toxic level(>1000 ug/mL); type: functional, Chlorocebus sabaeus
# Vero [52] = assay: Percentage plaque reduction was determined against venezuelan equine encephalitis (VEE) virus in african green monkey kidney (vero,V) at a conc of 100-250 ug/mL. Toxic level(>1000 ug/mL); type: functional, Chlorocebus sabaeus
smiles,measurement,setting,value
OC[C@H]1OC(n2ccc3c(Cl)ncnc32)[C@H](O)[C@@H]1O (stereo partly drawn),Plaque reduction,Vero [1],>90%
same,Virus rating,Vero [2],0.2
same,Virus rating,Vero [3],0.1
same,Plaque reduction,Vero [4],>90%
same,Plaque reduction,Vero [5],90%
same,Plaque reduction,Vero [6],0%
same,Plaque reduction,Vero [7],>90%
NC(=O)c1ncnc2c1cnn2C1O[C@H](CO)[C@@H](O)[C@H]1O (stereo partly drawn),Virus rating,HEp-2 [8],0.2
same,Virus rating,Vero [9],0
same,Virus rating,Vero [10],0
same,Virus rating,HEp-2 [11],0
same,Virus rating,Vero [12],0
same,Virus rating,HEp-2 [13],0
NC(=O)c1ncnc2c([C@@H]3O[C@H](CO)[C@@H](O)[C@H]3O)n[nH]c12,Virus rating,Vero [14],0
same,Virus rating,Vero [15],0
same,Virus rating,Vero [16],0.6
same,Virus rating,HEp-2 [17],0.4
same,Virus rating,HEp-2 [18],0.8
same,Virus rating,HEp-2 [19],0
CSc1ncnc2c1ccn2[C@@H]1O[C@H](CO)[C@@H](O)[C@H]1O,Virus rating,Vero [9],0.5
same,Virus rating,Vero [10],0.9
same,Virus rating,HEp-2 [18],1.4
same,Virus rating,Vero [12],1
same,Virus rating,HEp-2 [19],1.3
same,Virus rating,HEp-2 [20],1.5
CSc1ncnc2c([C@@H]3O[C@H](CO)[C@@H](O)[C@H]3O)n[nH]c12,Virus rating,Vero [21],1.3
same,Virus rating,Vero [22],0.8
same,Virus rating,Vero [23],1.4
O=C1N=CN=C2C([C@@H]3O[C@H](CO)[C@@H](O)[C@H]3O)=NNC12 (stereo partly drawn),Plaque reduction,Vero [24],0%
same,Plaque reduction,Vero [25],0%
same,Plaque reduction,Vero [26],0%
same,Plaque reduction,Vero [27],0%
same,Plaque reduction,Vero [28],0%
same,Plaque reduction,Vero [29],0%
same,Plaque reduction,Vero [30],>90%
same,Plaque reduction,Vero [31],0%
same,Plaque reduction,Vero [32],0%
same,Plaque reduction,Vero [33],0%
same,Plaque reduction,Vero [34],0%
same,Plaque reduction,Vero [35],0%
same,Plaque reduction,Vero [36],0%
same,Plaque reduction,Vero [37],0%
same,Virus rating,Vero [38],0.1
O=C1N=CN=C2C1C=NN2C1O[C@H](CO)[C@@H](O)[C@H]1O (stereo partly drawn),Plaque reduction,Vero [39],31%
same,Plaque reduction,Vero [40],0%
same,Virus rating,Vero [9],0
same,Plaque reduction,Vero [41],0%
same,Plaque reduction,Vero [42],0%
same,Plaque reduction,Vero [43],0%
same,Plaque reduction,Vero [44],0%
same,Plaque reduction,Vero [45],0%
same,Plaque reduction,Vero [46],0%
same,Plaque reduction,Vero [47],0%
same,Plaque reduction,Vero [48],0%
same,Plaque reduction,Vero [49],0%
same,Plaque reduction,Vero [50],0%
same,Plaque reduction,Vero [51],0%
same,Plaque reduction,Vero [52],0%
